Experimental data taken from ChEMBL document CHEMBL4257483, “Design, synthesis and bioactivities of phenithionate analogues or derivatives for anti-schistosomiasis” (Medchemcomm, 2018).
In brackets after ≈: the same amount, converted by molar mass. Activity calls are given as the source filed them. No cut-off for these calls is given here.

Experiments:
Schistosoma japonicum [1] = test: Antischistosomal activity against Schistosoma japonicum imago derived from infected mouse assessed as reduction in imago viability after 72 hrs; assay type: functional, organism-based
Outline: (§1)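 Worms perfused with cold heparinised HBSS from mice infected percutaneously with S. japonicum cercariae: larvae at 15 days post-infection (260–280 cercariae), adults at 35 days (120–140 cercariae). Five male and female worms per well in 10% calf serum RPMI 1640 with penicillin, streptomycin and amphotericin B. Preincubated 4 h at 37 °C, 5% CO2, then compounds added and viability recorded over 72 h. IC50 taken at 50% survival. DMSO blank.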

[2] = Lipid/water partition coefficient, log P of the compound; assay type: physicochemical
Schistosoma japonicum [3] = test: Antischistosomal activity against Schistosoma japonicum larva derived from infected mouse assessed as reduction in larva viability after 72 hrs; assay type: functional, organism-based; outline: as §1
[4] = Dissociation constant, pKa of the compound; assay type: physicochemical
Schistosoma japonicum [5] = test: Antischistosomal activity against Schistosoma japonicum infected in mouse at 25 mg/kg/day, po treated for 5 days measured after day 1 post last dose by ELISA; assay type: functional, organism-based
Outline: (§2)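 Male mice (20–22 g) infected via abdominal skin with 120–140 S. japonicum cercariae. From day 35 post-infection, dosed orally once daily for 5 days. Venous blood then clotted and centrifuged 15 min at 3500 rpm. Serum tested by triple dot ELISA and scored by spot colour: brown +++, yellow ++, slight yellow +, colourless –. DMSO blank.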

Schistosoma japonicum [6] = test: Antischistosomal activity against Schistosoma japonicum infected in mouse at 25 mg/kg/day, po treated for 5 days measured after day 9 post last dose by ELISA; assay type: functional, organism-based; outline: as §2
Schistosoma japonicum [7] = test: Antischistosomal activity against Schistosoma japonicum infected in mouse at 25 mg/kg/day, po treated for 5 days measured after day 6 post last dose by ELISA; assay type: functional, organism-based; outline: as §2
Schistosoma japonicum [8] = test: Antischistosomal activity against Schistosoma japonicum infected in mouse at 25 mg/kg/day, po treated for 5 days measured after day 8 post last dose by ELISA; assay type: functional, organism-based; outline: as §2
Schistosoma japonicum [9] = test: Antischistosomal activity against Schistosoma japonicum infected in mouse at 25 mg/kg/day, po treated for 5 days measured after day 3 post last dose by ELISA; assay type: functional, organism-based; outline: as §2
Schistosoma japonicum [10] = test: Antischistosomal activity against Schistosoma japonicum infected in mouse at 25 mg/kg/day, po treated for 5 days measured after day 5 post last dose by ELISA; assay type: functional, organism-based; outline: as §2
Schistosoma japonicum [11] = test: Antischistosomal activity against Schistosoma japonicum infected in mouse at 50 mg/kg/day, po treated for 5 days measured after day 1 post last dose by ELISA; assay type: functional, organism-based; outline: as §2
[12] = Acute toxicity in po dosed mouse infected with Schistosoma japonicum treated for 5 days; assay type: organism-based; conditions: in vivo
Schistosoma japonicum [13] = test: Antischistosomal activity against Schistosoma japonicum infected in mouse at 25 mg/kg/day, po treated for 5 days measured after day 2 post last dose by ELISA; assay type: functional, organism-based; outline: as §2
Schistosoma japonicum [14] = test: Antischistosomal activity against Schistosoma japonicum infected in mouse at 25 mg/kg/day, po treated for 5 days measured after day 7 post last dose by ELISA; assay type: functional, organism-based; outline: as §2
Schistosoma japonicum [15] = test: Antischistosomal activity against Schistosoma japonicum infected in mouse at 25 mg/kg/day, po treated for 5 days measured after day 4 post last dose by ELISA; assay type: functional, organism-based; outline: as §2
Schistosoma japonicum [16] = test: Antischistosomal activity against Schistosoma japonicum imago derived from infected mouse at 20 ug/ml after 72 hrs; assay type: functional, organism-based; outline: as §1
Schistosoma mansoni = test: Antischistosomal activity against Schistosoma mansoni imago derived from infected mouse at 20 ug/ml after 72 hrs; assay type: functional, organism-based
Schistosoma haematobium = test: Antischistosomal activity against Schistosoma haematobium imago derived from infected mouse at 20 ug/ml after 72 hrs; assay type: functional, organism-based

IC50 (Schistosoma japonicum [1]) [µg/mL]	logP [2]	pKa [4]	SMILES	IC50 (Schistosoma japonicum [3]) [µg/mL]	other results
20.1 (≈ 40.6 µM)	6.07	9.01	CC(=O)Nc1ccc(OC(=S)Nc2ccc(Nc3ccc(C(Cl)(Cl)Cl)cc3)cc2)cc1	11.6 (≈ 23.4 µM)	–
15.2 (≈ 36 µM)	4.32	9.04	CC(=O)Nc1ccc(OC(=S)Nc2ccc(Nc3ccc([N+](=O)[O-])cc3)cc2)cc1	8.22 (≈ 19.5 µM)	–
20 (≈ 44.9 µM)	5.32	9.05	CC(=O)Nc1ccc(OC(=S)Nc2ccc(Nc3ccc(C(F)(F)F)cc3)cc2)cc1	11.2 (≈ 25.1 µM)	–
31.2 (≈ 71 µM)	5.06	8.99	CC(=O)Nc1ccc(OC(=S)Nc2ccc(Sc3ccc([N+](=O)[O-])cc3)cc2)cc1	16.7 (≈ 37.9 µM)	–
30.5 (≈ 76.6 µM)	5.25	9.21	O=[N+]([O-])c1ccc(Sc2ccc(NC(=S)Oc3ccc(O)cc3)cc2)cc1	15.7 (≈ 39.3 µM)	–
14.1 (≈ 33.3 µM)	4.81	9.04	CC(=O)Nc1ccc(OC(=S)Nc2ccc(Oc3ccc([N+](=O)[O-])cc3)cc2)cc1	8.24 (≈ 19.5 µM)	–

The remaining lines, values behind:

SMILES	IC50 (Schistosoma japonicum [1]) [µg/mL]	logP [2]	pKa [4]	IC50 (Schistosoma japonicum [3]) [µg/mL]	other results
Oc1ccc(OC(=S)Nc2ccc(Sc3ccc(C(Cl)(Cl)Cl)cc3)cc2)cc1	37.3 (≈ 79.2 µM)	7.43	9.22	21.1 (≈ 44.8 µM)	–
CC(=O)Nc1ccc(OC(=S)Nc2ccc(Oc3ccc(C(Cl)(Cl)Cl)cc3)cc2)cc1	18.3 (≈ 36.9 µM)	6.16	9.02	10.2 (≈ 20.6 µM)	–
O=[N+]([O-])c1ccc(Nc2ccc(NC(=S)Oc3ccccc3)cc2)cc1	8.21 (≈ 22.5 µM)	–	–	6.53 (≈ 17.9 µM)	Activity (Schistosoma japonicum [5]): Active; Activity (Schistosoma japonicum [6]): Active; Activity (Schistosoma japonicum [7]): Active; Activity (Schistosoma japonicum [8]): Active; Activity (Schistosoma japonicum [9]): Active; Activity (Schistosoma japonicum [10]): Active; Activity (Schistosoma japonicum [11]): Active; LD50 at 120 h [12]: 310 mg/kg; Activity (Schistosoma japonicum [13]): Active; Activity (Schistosoma japonicum [14]): Active; Activity (Schistosoma japonicum [15]): Active
CC(=O)Nc1ccc(OC(=S)Nc2ccc(Sc3ccc(C(Cl)(Cl)Cl)cc3)cc2)cc1	40.4 (≈ 78.9 µM)	6.71	9.01	23.5 (≈ 46 µM)	–
Oc1ccc(OC(=S)Nc2ccc(Nc3ccc(C(Cl)(Cl)Cl)cc3)cc2)cc1	12.4 (≈ 27.3 µM)	6.79	9.23	7.35 (≈ 16.2 µM)	Activity (Schistosoma japonicum [5]): Active; Activity (Schistosoma japonicum [6]): Active; Activity (Schistosoma japonicum [7]): Active; Activity (Schistosoma japonicum [8]): Active; Activity (Schistosoma japonicum [9]): Active; Activity (Schistosoma japonicum [16]): Active; Activity (Schistosoma japonicum [11]): inactive; LD50 at 120 h [12]: > 500 mg/kg; Activity (Schistosoma japonicum [13]): Active; Activity (Schistosoma japonicum [14]): Active; Activity (Schistosoma mansoni): inactive; Activity (Schistosoma japonicum [15]): Active; Activity (Schistosoma haematobium): inactive
CC(=O)Nc1ccc(OC(=S)Nc2ccc(Sc3ccc(C(F)(F)F)cc3)cc2)cc1	33.7 (≈ 72.8 µM)	5.96	9.02	19 (≈ 41.1 µM)	–
Oc1ccc(OC(=S)Nc2ccc(Sc3ccc(C(F)(F)F)cc3)cc2)cc1	31.9 (≈ 75.6 µM)	6.66	9.22	16.6 (≈ 39.3 µM)	–
CC(=O)Nc1ccc(OC(=S)Nc2ccc(Oc3ccc(C(F)(F)F)cc3)cc2)cc1	17.3 (≈ 38.7 µM)	5.41	9.03	10.4 (≈ 23.2 µM)	–
